Screening data deposited in PubChem by Broad Institute.
These entries were drawn from the full list.
PGC1a acetyl up = compounds raising PGC1a acetylation signal, primary screen, PGC1a modulator project, cell-based, U2OS, AlphaScreen, signal-increasing mode; activation, % at 15.6 µM; AID 651723, 2012; hit rate 0.21% among 350,000; overnight;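 active = every replicate reaching activation of at least 50%, whatever the mean replicate activation; inconclusive = replicates that disagree or another doubt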;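 also: hits raise the AlphaScreen acetylation signal above neutral controls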
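Test system: U2OS cells expressing flag-PGC1a plus GCN5; Amount: 7000 U2OS cells per well; Compound: single test concentration per compound; Incubation: compound overnight at 37 °C, each detection step 1 h RT; Signal: AlphaScreen lysate read.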
G6PC hep suppr = suppressors of forskolin-stimulated G6PC mRNA, dose response, PGC-1a acetylation activator project, cell-based, hepatocytes, RT-qPCR, cherry-picked samples. shares compounds with PGC1a acetyl up. primary mouse hepatocytes. G6PC suppression (normalized activity, % of positive control; higher = more suppression), % at 26 µM. 240 tested, under 10 active;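 active = dose curves showing G6PC suppression whose half-maximal dose is at most twice the top valid dose; inconclusive = flat curves with moderate negative activity, or unreliable fits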;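 also: G6PC expression relative to GAPDH housekeeping gene as delta delta Ct; 0% = median of neutral control wells and 100% = median of positive control wells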
PCK1 hep suppr = suppression of PCK1 mRNA in primary hepatocytes, dose response, PGC-1a acetylation activator project, cell-based, primary mouse hepatocytes, RT-qPCR, cherry-pick; forskolin-stimulated; 230 tested, under 10 active; shares compounds with PGC1a acetyl up; PCK1 expression decrease, unspecified at 26 µM;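 active = compounds lowering PCK1 expression whose fitted half-maximal concentration is at most twice the top tested dose; inconclusive = flat fit with moderate opposite-direction effect, or poor fit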;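 also: values are delta delta Ct of PCK1 relative to GAPDH; higher delta delta Ct means lower PCK1 expression so positive values indicate hits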
PGC1a hep suppr = suppression of PGC-1a mRNA in primary hepatocytes, dose response, PGC-1a acetylation activator project, cell-based, primary mouse hepatocytes, RT-qPCR, cherry-pick. shares compounds with PGC1a acetyl up. PGC-1a mRNA qPCR, forskolin; top dose 26 µM. max activity (PGC-1a expression decrease), %. 240 tested, under 10 active. AID 743467, 2014;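 active = compound lowering PGC-1a expression with fitted half-maximal concentration at most twice its top tested dose; inconclusive = flat curve with moderate opposite-direction effect, or poor fit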;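 also: 0% = neutral control wells median and 100% = positive control wells median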
The depositor's hits bear a star; i = inactive; ? = inconclusive.

SMILES	PGC1a acetyl up	others
C=C1C(=O)OC2C1CCC(C)C1(O)C=CC(=O)C21C (centres undefined)	115.4*
CC(N)C(=O)NC1C2C(=C(O)CC(O)C2O)C(=O)OC1(C)C(Cl)Cl (centres undefined)	-74.0
Cc1ccc(CS(=O)(=O)CCC(=O)N2CCC3(CC2)OCCO3)cc1	-44.2
CCOc1ccc(-c2cc(C)[n+](CCc3ccc(OC)c(OC)c3)c(-c3ccc(OCC)cc3)c2)cc1	230.1*
CCOC(=O)C1=Nc2ccccc2/C1=C\c1c(O)n(C)c(=O)n(C)c1=O	-43.0
C=C1C(=O)O[C@@H]2C[C@@H](C)[C@@H]3C=CC(=O)[C@@]3(C)[C@@H](O)[C@H]12	-47.0
Cc1ccc(OC(=O)N(C)C[C@H]2OCc3ccccc3-c3c(n(C)c4ccccc34)C(=O)N([C@H](C)CO)C[C@H]2C)cc1	228.8*	G6PC hep suppr=91.8;PCK1 hep suppr=101;PGC1a hep suppr=157.7
CSCCC(c1nnnn1-c1c(C)cccc1C)N1CCC(n2c(=O)[nH]c3ccccc32)CC1 (centres undefined)	89.2*	G6PC hep suppr=i;PCK1 hep suppr=775;PGC1a hep suppr=148.8
COc1cccc(C(c2nnnn2C2CCCCC2)N2CCC3(CC2)C(=O)NCN3c2ccccc2)c1OC (centres undefined)	71.6*
CC1CCC/C=C/C2CC(O)CC2C(O)/C=C/C(=O)O1 (centres undefined)	-72.6
COc1ccc(CCNC2(C#N)CCCCC2)cc1OC	-83.6
CC(=O)OC1C(O)C(C)OC(OC2C(OC(=O)C3CCC4C(C3)OC3(CC(OC(=O)/C=C/c5ccccc5)C(C)CO3)C43CO3)OC(C)C(O)C2OC(C)=O)C1O (centres undefined)	-77.7
O=c1[nH]c2ccccc2n1C1CCN(C(CCc2ccccc2)c2nnnn2Cc2ccccc2)CC1 (centres undefined)	-103.5
CC1OC(OC2CC(O)C3(CO)C4C(O)CC5(C)C(C6=CC(=O)OC6)CCC5(O)C4CCC3(O)C2)C(O)C(O)C1O (centres undefined)	-80.6
CC1=CC2OC3CC4OC(=O)C=CC=CC(C(C)O)OCC(O)C(C)CC(=O)OCC2(CC1O)C4(C)C31CO1 (centres undefined)	-80.9
COc1ccc(CC2C(=O)NC(C)C(=O)N(C)C3C(=O)N(C)C(Cc4ccc(O)c(c4)Oc4ccc(cc4)C3O)C(=O)NC(C)C(=O)NC(C)C(=O)N2C)cc1 (centres undefined)	-76.1
O=C1CN=C(c2ccc[nH]2)c2cc(Cl)ccc2N1	-41.3
CC[C@H](C)[C@@H]1NC(=O)CNC(=O)c2csc(n2)[C@H](C(C)(C)O)OC(=O)C(C)(C)[C@H](CCCC(C)(Cl)Cl)OC(=O)c2csc1n2	-59.7
CN(C)CCN=Cc1c(O)n(Cc2ccco2)c(=O)[nH]c1=O	82.2*
COC(=O)C12OCC34C(CC5C(C)=C(O)C(=O)CC5(C)C3C(O)C1O)OC(=O)C(OC(=O)/C=C(\C)C(C)C)C24 (centres undefined)	-86.2
CCCCN1C(=O)NC(=O)C2(Cc3c(nc4c(C)cccn4c3=O)N3CCc4ccccc4C32)C1=O (centres undefined)	67.6*
CNc1cc(Cl)c2nonc2c1[N+](=O)[O-]	-68.2
CC(=O)OC1(C)CC(C)C(=O)C(C(O)CC2CC(=O)NC(=O)C2)C1 (centres undefined)	-92.7
CCC1CN2CCc3cc(OC)c(OC)cc3C2CC1CC1NCCc2c1[nH]c1ccc(O)cc21 (centres undefined)	-70.5
CN1C(=O)/C(=C\c2ccc(N3CCCCC3)o2)C(=O)NC1=S	53.9*
SMILES	PGC1a acetyl up	others
COc1ccc(CC2NCC(O)C2OC(C)=O)cc1 (centres undefined)	-92.1
C[C@H]1[C@@H](OS(=O)(=O)O)C[C@@H]2C[C@H]([C@@H](O)c3cc(=O)[nH]c(=O)[nH]3)NC3=NC[C@H]1N32	-93.5
CCn1cc(C(=O)N2CCOCC2)c2ccccc21	-59.0
C[C@@H]1O[C@@H](O[C@@H]2C=C3CC[C@@H]4C(CC[C@]5(C)[C@@H](c6ccc(=O)oc6)CC[C@]45O)[C@@]3(C)CC2)[C@H](O)[C@H](O)[C@H]1O (some centres undefined)	-67.0
COc1ccc(OC(=O)N(C)C[C@H]2OCc3ccccc3-c3c(n(C)c4ccccc34)C(=O)N([C@@H](C)CO)C[C@H]2C)cc1	61.8*	G6PC hep suppr=12.7;PCK1 hep suppr=48.3;PGC1a hep suppr=45.5
CCOCCN1CCC(OC(C)=O)C(C)C1 (centres undefined)	-41.8
